Results taken from ChEMBL document CHEMBL4513216, “Probing the Open Global Health Chemical Diversity Library for Multistage-Active Starting Points for Next-Generation Antimalarials” (ACS Infect Dis, 2020).

Test: Toxicity liver stage against HepG2, at 10uM
Type: cell-based
Design: test concentration 10 uM, cell line HepG2-A16-CD81EGFP
Conditions: human, HepG2-A16-CD81EGFP cells; read-out: INHIBITION
Procedure, shortened: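 Uninfected HepG2-A16-CD81EGFP cells, 3 × 10^3 per well, 1536-well, plated on prespotted compound at 10 μM final, parasite-free screening media added to match infected plates; puromycin 10 μM positive, DMSO 0.5% negative; run in parallel with 48 h PbLuc assay at 37 °C, 5% CO2; viability by CellTiter-Glo luminescence, normalized to controls.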

| Compound | cytotoxicity at 10 µM [%] |
| --- | --- |
| CCCc1nnc(NCCCn2nc(C)c(Cl)c2C)o1 | -0.351 |
| O=C(c1ccco1)N1CCO[C@@H]2CN(c3ncc(F)cn3)CC[C@@H]2C1 | 4.74 |
| Cc1nc(CN2CCC3(CC2)CC(c2cccnc2)C(=O)N3C)cs1 (stereo not drawn) | 9.95 |
| COc1ccc2c(c1)c(C(=O)Nc1nnn[nH]1)cn2C(C)C | -57.8 |
| Cc1ccccc1C(C(=O)N(C)CCc1cnn(C)c1)N(C)C (stereo not drawn) | -3.57 |
| CC(NC(=O)N1CCC(n2cncn2)CC1)c1ccc(F)cc1F (stereo not drawn) | -9.88 |
| CN(C)Cc1noc2c1CN(Cc1ccsc1)CC2 | -2.88 |
| O=C(O)Cc1cccc(-n2ccnc2-c2ccc(F)c(Cl)c2)c1 | 2.17 |
| CS(=O)(=O)c1ccc(CN2C[C@@H]3OCC(=O)N(CC(N)=O)[C@@H]3C2)cc1 | 2.67 |
| CC(C)CNC(=O)NC(=O)CNc1ccccc1SCC(C)C#N (stereo not drawn) | -8.05 |
| CC(=O)c1cc(CC(=O)N2CCCC2c2nc(C(C)C)no2)cs1 (stereo not drawn) | 3.07 |
| CC(Cn1cncn1)NC(=O)Nc1ccc(F)cc1OCC1CC1 (stereo not drawn) | 4.34 |
| Cn1nc(-c2ccccc2)c(Br)c1C(=O)O | -48.3 |
| Cn1cc(C(=O)NCc2cncc3c2CCN(CC2CC2)C3)cn1 | -103 |
| CC(C)=CCS(=O)(=O)Cc1ccn(-c2cccc(F)c2)n1 | 6.37 |
| O=C(c1ccc[nH]1)N1CC[C@@H](OCC2CC2)[C@@H]1Cc1cccnc1 | 0.878 |
| Cc1onc(N)c1S(=O)(=O)N1CCCCC1C (stereo not drawn) | 12.4 |
| O=C(CO)N1C[C@@H]2CC[C@H]1CN(C1Cc3ccccc3C1)C2 | -11.3 |
| COCCc1noc(Cn2ccc3ccccc3c2=O)n1 | 0.0869 |
| N#Cc1cccc(C(=O)N2CCCC(O)(CO)CC2)c1 (stereo not drawn) | 1.29 |
| CN(C)C(=O)CO[C@H]1CN(Cc2ccccc2)[C@@H]2CCCO[C@H]12 | -8.1 |
| CS(=O)(=O)N1C[C@H]2CC[C@@H](C1)N(C/C=C/c1ccc(F)cc1)C2 | -15.5 |

| Compound | cytotoxicity at 10 µM [%] |
| --- | --- |
| CC(C)c1noc(CCC(=O)Nc2cc(C(F)(F)F)c[nH]c2=O)n1 | -0.387 |
| O=C(NCCn1cccc1)C(c1ccccc1)N1CCCC1 (stereo not drawn) | -0.288 |
| O=C(NC1CCC(O)CC1)c1ccc2nc(-c3ccccc3)cn2c1 (stereo not drawn) | 8.99 |
| COCCN(Cc1ccoc1)C(=O)c1c(F)cccc1Cl | -0.11 |
| O=C(NCc1cn2c(n1)SCC2)c1cn(CCN2CCCCC2)nn1 | -3.69 |
| Cn1ncc(C(=O)N2CCCC(n3cccn3)C2)c1C1CC1 (stereo not drawn) | 4.98 |
| O=C1CC2(CCNCC2)C(=O)N1Cc1ccc(F)cc1 | 6.68 |
| O=C(Nc1cccnc1)[C@H]1C[C@H]2OCC[C@H]2N(Cc2ccc(F)cc2)C1 | 0.592 |
| CCN(CCO)C[C@@H]1CN(c2cccc(C(F)(F)F)n2)C[C@@H]1CO | 0.855 |
| Cc1cc(CN(C)C(=O)C2CCCN(C(N)=O)C2)no1 (stereo not drawn) | 11.6 |
| Cc1cccc(NCc2ncc(C(C)(C)C)o2)c1 | 24.3 |
| O=C(C1CC1)N1CCC(C(=O)N2CCC(c3ccc(F)cc3)C2)CC1 (stereo not drawn) | -46.3 |
| CCn1ccnc1CN1CCCN(C(=O)c2ccnc(C)n2)CC1 | -12.2 |
| Cc1nc(C)c(C(=O)N2CCc3[nH]nc(COc4ccccc4)c3C2)s1 | -3.09 |
| CSCc1cccc(NC(=O)N2CCC(N3CC=CC3)C2)c1 (stereo not drawn) | -1.83 |
| Cc1nc(N2CCOCC2)nc2c1CN(C(=O)C(C)C)CC2 | 0.552 |
| O=C(Cc1ccccc1)N1CC(=O)N(Cc2ccco2)CC(O)C1 (stereo not drawn) | -4.05 |
| Cc1nccc(C(=O)N2CCCC(c3cc(C(F)(F)F)[nH]n3)C2)n1 (stereo not drawn) | -4.59 |
| CC(Nc1cccc(CN2CCOC2=O)c1)C(=O)NC(=O)NC(C)(C)C (stereo not drawn) | -10.9 |
| Cc1ccc(C(=O)N2CCC(=O)N(CC3CC3)C(C(C)C)C2)c(=O)[nH]1 (stereo not drawn) | -15 |
| O=C(O)CC(NC(=O)c1ccccc1OC(F)F)c1cccs1 (stereo not drawn) | -10.8 |
| CC(=O)N1CCN(C(=O)CN2CCCC2Cn2nc(C)cc2C)CC1 (stereo not drawn) | -12.2 |

| Compound | cytotoxicity at 10 µM [%] |
| --- | --- |
| Cc1c(C(=O)N2CCN(C)CC2)n(C)c2ccc(Cl)cc12 | -2.46 |
| O=C(Nc1cccc(C(F)(F)F)c1)N1CCN(CCn2ccnc2)CC1 | -25.3 |
| O=C(c1ccccc1OCC1CC1)N1CCCC1Cn1cccn1 (stereo not drawn) | -6.77 |
| CC(Cn1ccnc1)NC1CCN(Cc2cccc(O)c2)CC1 (stereo not drawn) | -4.21 |
| Cc1ccc(-c2n[nH]cc2CNCC2CCS(=O)(=O)C2)o1 (stereo not drawn) | 12.4 |
| Fc1ccc(C2(CNCC(F)F)CCOC2)cc1 (stereo not drawn) | -152 |
| CO[C@@H]1CCN(Cc2c(C)noc2C)[C@@H]2CN(Cc3ccco3)C[C@@H]21 | 8.64 |
| Cc1ccc(OCC(=O)N(C)Cc2ccc(F)cc2)cn1 | 7.88 |
| O=C(NCCc1ccncc1)c1cccnc1OCC(F)(F)F | 5.03 |
| CNS(=O)(=O)c1cc(C(=O)N2CCCCCC2CC(C)C)co1 (stereo not drawn) | 11.2 |
| Cc1ccc(OCCCC(=O)NC(C)c2ccc(S(N)(=O)=O)cc2)cc1 (stereo not drawn) | -2.69 |
| CS(=O)(=O)NC[C@@H]1OC[C@H]2CN(C(=O)c3ccccc3)CC[C@H]21 | 10.3 |
| CC(=O)N1CCN(C(=O)c2cc(-n3cnnn3)ccc2Cl)CC1 | 8.32 |
| COc1ncccc1CN1CCn2c(Cn3cncn3)cnc2C1 | -3.17 |
| CS(=O)(=O)N1CCC(Oc2cnccn2)CC1 | 0.097 |
| Cc1cc2cc(C(=O)N[C@@H]3CC[C@@H](N4CCNC(=O)C4)[C@@H]3O)ccc2o1 | -5 |
| Cn1cc(N2CCCC(Oc3ccc(F)cc3Cl)C2=O)cn1 (stereo not drawn) | -3.3 |
| CN(CC1CCCCC1)C(=O)c1ccc(-n2ncc(C#N)c2N)cc1 | 0.347 |
| Cn1ncc2c(=O)[nH]c(CN3CCCc4cc(F)cc(F)c43)nc21 | -1.76 |
| CC(C(=O)NCc1ccnc(Oc2ccc(F)cc2)c1)n1cncn1 (stereo not drawn) | -3.63 |
| O=C(Cn1ccc2c(Cl)cccc21)Nc1nc[nH]n1 | -1.88 |
| COCCN1CCOCC12CCN(Cc1ccn(C)n1)CC2 | -3.39 |

| Compound | cytotoxicity at 10 µM [%] |
| --- | --- |
| CC(CCNC(=O)N(C)CC1CCOCC1)N1CCCCC1 (stereo not drawn) | 8.63 |
| CNC(=O)c1c(C)cccc1NCC(=O)Nc1cc(C)nn1C | -0.503 |
| N#Cc1cnc(NC2CCN(C(=O)C3CCCCC3)CC2)c(Cl)c1 | -3.75 |
| CCN(Cc1ccc(F)cc1Cl)C1CCS(=O)(=O)C1 (stereo not drawn) | 14.9 |
| O=C(C1CC=CC1)N1C[C@@H](OCc2cccnc2)[C@H]2OCCC[C@H]21 | 2.74 |
| CN(C)CCN1CCC2(CCN(C(=O)c3ccc(F)cc3)CC2)C1=O | -0.00146 |
| CC(C)(C(=O)NCC(=O)N1CCCC1)c1ccccc1F | 2.66 |
| COCCN1CC(c2nc(CSC)no2)CCC1=O (stereo not drawn) | -7.74 |
| O=S(=O)(NC1CCCN(c2ncccn2)C1)N1CCCCCC1 (stereo not drawn) | 12.7 |
| CC(C)N(C)C(=O)CN1CCCC(c2ccc(C(=O)O)cc2)C1 (stereo not drawn) | -7.74 |
| Cc1ccc(Oc2ncccc2CNC2CCCCC2)cn1 | -8.59 |
| Cc1cc(CN(C)C(=O)C(c2cccnc2)N2CCOCC2)n[nH]1 (stereo not drawn) | -52.7 |
| CCn1ncc2c1C(COCC1CC1)N(Cc1c(C)noc1C)CC2 (stereo not drawn) | 12.3 |
| COc1ccsc1C(=O)Nc1cc(CN2CCOCC2)ccc1C | -0.0813 |
| Cc1nc(N2CCOCC2)nc2c1CCN(C(=O)C1CCCCC1)CC2 | -0.152 |
| CC(C)N1CCC2(CC1)C(=O)N(c1cccnc1)c1ccc(F)cc12 | 12.4 |
| CS(=O)(=O)N1CCc2ccc(=O)n(CCN3CCCC3)c2CC1 | 0.108 |
| O=C(c1ccsc1)N1C[C@@H]2CCN(c3cccnc3)C[C@@H]2C1 | -69.3 |
| COc1cc2nc(NCCN3CCNC3=O)cc(C)c2cc1OC | -0.454 |
| Cc1cc2nc(CO[C@H]3CN(C4CCN(C)CC4)C[C@H]3F)[nH]c2cc1C | -11.6 |
| Cc1cc(C)n(-c2cncc(N3CCC(C(=O)N(C)C)CC3)n2)n1 | -16 |
| COc1cc(F)ccc1N(C)Cc1ccccn1 | -1.84 |

| Compound | cytotoxicity at 10 µM [%] |
| --- | --- |
| CCOc1ccc(C(=O)N2C[C@@H]3CC[C@H]2CN(C(=O)C2CCC2)C3)cc1 | -4.68 |
| CN(Cc1ccsc1)C(=O)c1ccc(S(=O)(=O)NC(C)(C)C)cc1 | -8.01 |
| CCOc1ccccc1OC1CCN(C(=O)c2[nH]nc(C)c2Br)CC1 | -8.75 |
| COCCN1CCCC(O)(CN2CCCN(c3ncccn3)CC2)C1=O (stereo not drawn) | -3.95 |
| CC(C)CCN1CC[C@H](c2nnc(Cc3c[nH]c4ccccc34)o2)C1 | 0.167 |
| Cc1cnc(N2CCN3C[C@H](OCc4ccccn4)C[C@H]3C2)nc1 | -1.68 |
| CNC(=O)c1sc2ccccc2c1CC1CCCN1Cc1cnc(C)s1 (stereo not drawn) | 2.59 |
| Cn1cc(CN(Cc2ccccn2)Cc2ccccc2Cl)cn1 | -2.48 |
| CC(C)Oc1ccc(CNC(=O)NCc2ccncc2)cc1F | -18.3 |
| COCC(=O)N1CCC2(COCc3cnc(-c4ccccc4)nc32)C1 (stereo not drawn) | 2.65 |
| CS(=O)(=O)NCCNC(=O)Cc1ccc(Br)s1 | -7.21 |
| Cc1nccn1-c1cc(CNC(=O)N2CCSCC2)ccn1 | -0.613 |
| CCc1csc(CNc2nc3c(s2)c(C)nn3C)n1 | -35.5 |
| CCOCCN1CCN(Cc2nnc(C3CC3)o2)CC1CC (stereo not drawn) | -5.67 |
| O=C(CC1CC1)N1C[C@H]2CCN[C@H]2C1 | 5.75 |
| O=C(CC1CC1)N[C@@H]1CN(C(=O)c2cccs2)C[C@@H]2CCCO[C@@H]21 | -113 |
| O=C(CCn1cccn1)NCC(c1cccs1)N1CCOCC1 (stereo not drawn) | -2.49 |
| CN(C)C(=O)Cc1nc(CN2CCn3c(nnc3C3CC3)C2)cs1 | -9.66 |
| Cn1cc(S(=O)(=O)NC(CO)Cc2c[nH]c3ccccc23)cn1 (stereo not drawn) | -7.37 |
| Cc1nc(CN(C)C2CCN(Cc3ccc4c(c3)CCC4)C2)no1 (stereo not drawn) | -18.2 |
